Test results as given in ChEMBL document CHEMBL4152384, “Pyrtriazoles, a Novel Class of Store-Operated Calcium Entry Modulators: Discovery, Biological Profiling, and in Vivo Proof-of-Concept Efficacy in Acute Pancreatitis” (J Med Chem, 2018).
Activity calls are given as the source filed them. The calls are words filed in the database; no cut-off is given here.

Columns and labels:
[1] = test system: Mus musculus; assay: Protection against cerulein-induced pancreatitis in CD1 mouse assessed as reduction in pancreatic edema at 40 mg/kg, ip administered at 30 and 150 mins post first cerulein addition by hematoxylin and eosin staining based microscopy; assay type: functional, organism-based
[2] = Cytotoxicity against HEK cells assessed as cell viability at 10 uM by MTT assay relative to control; assay type: cell-based; conditions: human, read-out: Activity
Outline: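 Hek cells treated 24 h with compound at 10 μM; viability determined by MTT assay.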

[3] = test system: voltage-gated calcium channel (Mus musculus); assay: Antagonist activity at voltage-gated calcium channels in C57/BL6 mouse cerebellar granule cells assessed as inhibition of KCl-induced voltage dependent calcium entry at 10 uM by fura-2-based assay
[4] = test system: Mus musculus; assay: Acute toxicity in CD1 mouse assessed as histological alterations in lung at 40 mg/kg, ip administered as single dose for 14 days; assay type: organism-based; conditions: in vivo, 336 h
[5] = test system: Mus musculus; assay: Acute toxicity in CD1 mouse assessed as effect on body weight at 40 mg/kg, ip administered as single dose for 14 days; assay type: organism-based; conditions: in vivo, 336 h
[6] = Drug metabolism in CD1 mouse liver microsomes assessed as ester group hydrolysis at 50 uM after 60 mins in presence of NADPH/UDPGA; assay type: ADME, microsome; conditions: 1 h
[7] = test system: Mus musculus; assay: Protection against cerulein-induced pancreatitis in CD1 mouse assessed as reduction in pancreatic inflammation at 40 mg/kg, ip administered at 30 and 150 mins post first cerulein addition by hematoxylin and eosin staining based microscopy; assay type: functional, organism-based
[8] = Plasma concentration in ip dosed CD1 mouse by LC-ESI-MS analysis; assay type: ADME, organism-based; conditions: in vivo
[9] = molecular target: Transient receptor potential cation channel subfamily V member 1 (Homo sapiens) (UniProt Q8NER1); assay: Antagonist activity at TRPV1 (unknown origin) expressed in HEK cells assessed as inhibition of capsaicin-induced calcium increase at 10 uM by fura-2-based assay; assay type: cell-based
Outline: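 TRPV1-overexpressing Hek cells; calcium rise evoked by capsaicin (100 nM), test compounds at 10 μM; peak amplitude read out; mean ± SEM of 600 cells from 30 plates on four separate experimental days.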

[10] = molecular target: Transient receptor potential cation channel subfamily M member 8 (Homo sapiens) (UniProt Q7Z2W7); assay: Antagonist activity at TRPM8 (unknown origin) expressed in HEK cells assessed as inhibition of menthol -mediated calcium increase at 10 uM by fura-2-based assay; assay type: cell-based
Outline: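 TRPM8-overexpressing Hek cells; calcium rise evoked by menthol (100 μM), test compounds at 10 μM; peak amplitude read out; mean ± SEM of 600 cells from 30 plates on four separate experimental days.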

[11] = test system: voltage-gated calcium channel (Mus musculus); assay: Antagonist activity at voltage-gated calcium channels in C57/BL6 mouse cerebellar granule cells assessed as inhibition of KCl-induced voltage dependent calcium entry at 10 uM by fura-2-based assay; remark: listed apart in the source
[12] = test system: Mus musculus; assay: Volume of distribution in ip dosed CD1 mouse by LC-ESI-MS analysis; assay type: ADME, organism-based; conditions: in vivo
[13] = Drug metabolism in CD1 mouse liver microsomes assessed as 1-(4-(4-(3-Carboxyphenyl)-1H-1,2,3-triazol-1-yl)phenyl)-5-(trifluoromethyl)-1H-pyrazole-4-carboxylic Acid metabolite formation at 50 uM after 60 mins by mass spectroscopic analysis; assay type: ADME, microsome
[14] = Cmax in ip dosed CD1 mouse after 1 hr by LC-ESI-MS analysis; assay type: ADME, organism-based; parameters: route intraperitoneal; conditions: in vivo
[15] = molecular target: Short transient receptor potential channel 1 & 3/Stromal interaction molecule 1/Calcium release-activated calcium channel protein 1 (Homo sapiens, UniProt P48995+Q13507+Q13586+Q96D31); assay: (§1) Modulation of TRPC1/TRPC3/STIM1/Orai1 in HEK cells assessed as induction of store-operated calcium entry by measuring residual activity preincubated for 30 mins followed by tBhQ-mediated Ca2+ depletion and Ca2+ re-addition to extracellular solution measured for 600 secs by Fluo-4 AM-based fluorometric assay relative to control; assay type: cell-based
[16] = test system: Mus musculus; assay: Protection against cerulein-induced pancreatitis in CD1 mouse assessed as reduction in neutrophil infiltration at 40 mg/kg, ip administered at 30 and 150 mins post first cerulein addition by myeloperoxidase staining based spectrophotometry; assay type: functional, organism-based
[17] = test system: Mus musculus; assay: Acute toxicity in CD1 mouse assessed as histological alterations in liver at 40 mg/kg, ip administered as single dose for 14 days; assay type: organism-based; conditions: in vivo, 336 h
[18] = molecular target: Short transient receptor potential channel 1 & 3/Stromal interaction molecule 1/Calcium release-activated calcium channel protein 1 (Homo sapiens) (UniProt Q96D31+Q13507+Q13586+P48995); assay: as §1, with “activity at 10 uM” for “activity”; assay type: cell-based
[19] = test system: Mus musculus; assay: Acute toxicity in CD1 mouse assessed as histological alterations in heart at 40 mg/kg, ip administered as single dose for 14 days; assay type: organism-based; conditions: in vivo, 336 h
[20] = test system: Mus musculus; assay: Acute toxicity in CD1 mouse assessed as histological alterations in ileum at 40 mg/kg, ip administered as single dose for 14 days; assay type: organism-based; conditions: in vivo, 336 h
[21] = Half life in ip dosed CD1 mouse by LC-ESI-MS analysis; assay type: ADME, organism-based; conditions: in vivo
[22] = Metabolic stability in CD1 mouse liver S9 fraction assessed as residual compound level at 50 uM after 1 hr; assay type: ADME, subcellular; conditions: read-out: Stability
Outline: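 Hydrolytic stability measured in mouse liver S9 fraction; residual substrate quantified after 1 h incubation.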

[23] = test system: Mus musculus; assay: Acute toxicity in CD1 mouse assessed as histological alterations in stomach at 40 mg/kg, ip administered as single dose for 14 days; assay type: organism-based; conditions: in vivo, 336 h
[24] = test system: Mus musculus; assay: Acute toxicity in CD1 mouse assessed as signs of distress at 40 mg/kg, ip administered as single dose for 14 days; assay type: organism-based; conditions: in vivo, 336 h
[25] = test system: Mus musculus; assay: Acute toxicity in CD1 mouse assessed as histological alterations in kidney at 40 mg/kg, ip administered as single dose for 14 days; assay type: organism-based; conditions: in vivo, 336 h
[26] = Drug metabolism in CD1 mouse liver microsomes assessed as 3-(1-(4-(4-((Pentan-2-yloxy)carbonyl)-5-(trifluoromethyl)-1H-pyrazol-1-yl)-phenyl)-1H-1,2,3-triazol-4-yl)benzoic Acid metabolite formation at 50 uM after 60 mins by mass spectroscopic analysis; assay type: ADME, microsome
[27] = Metabolic stability in CD1 mouse plasma assessed as residual compound level at 50 uM after 30 mins by LC-UV analysis; assay type: ADME, cell-free; conditions: read-out: Stability
Outline: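 Compounds incubated in mouse plasma for 30 min; percentage of residual substrate determined.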

[28] = Drug metabolism in CD1 mouse liver microsomes assessed as ester group hydrolysis at 50 uM after 60 mins in absence of NADPH/UDPGA; assay type: ADME, microsome; conditions: 1 h
[29] = test system: Mus musculus; assay: Acute toxicity in CD1 mouse assessed as histological alterations in brain at 40 mg/kg, ip administered as single dose for 14 days; assay type: organism-based; conditions: in vivo, 336 h
[30] = test system: Mus musculus; assay: Acute toxicity in CD1 mouse assessed as mortality at 40 mg/kg, ip administered as single dose for 14 days; assay type: organism-based; conditions: in vivo, 336 h
[31] = Clearance in ip dosed CD1 mouse by LC-ESI-MS analysis; assay type: ADME, organism-based; conditions: in vivo

Sequence of Short transient receptor potential channel 1 & 3/Stromal interaction molecule 1/Calcium release-activated calcium channel protein 1 (Q96D31 whole entry): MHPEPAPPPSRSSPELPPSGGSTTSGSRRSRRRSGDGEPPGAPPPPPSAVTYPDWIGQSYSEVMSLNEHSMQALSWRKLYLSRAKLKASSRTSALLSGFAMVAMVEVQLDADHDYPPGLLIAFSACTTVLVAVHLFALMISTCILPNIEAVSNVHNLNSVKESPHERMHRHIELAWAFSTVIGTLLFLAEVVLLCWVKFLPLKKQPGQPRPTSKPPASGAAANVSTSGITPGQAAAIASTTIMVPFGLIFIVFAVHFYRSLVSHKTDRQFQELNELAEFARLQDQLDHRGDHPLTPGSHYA
Sequence of Short transient receptor potential channel 1 & 3/Stromal interaction molecule 1/Calcium release-activated calcium channel protein 1 (Q13507 whole entry): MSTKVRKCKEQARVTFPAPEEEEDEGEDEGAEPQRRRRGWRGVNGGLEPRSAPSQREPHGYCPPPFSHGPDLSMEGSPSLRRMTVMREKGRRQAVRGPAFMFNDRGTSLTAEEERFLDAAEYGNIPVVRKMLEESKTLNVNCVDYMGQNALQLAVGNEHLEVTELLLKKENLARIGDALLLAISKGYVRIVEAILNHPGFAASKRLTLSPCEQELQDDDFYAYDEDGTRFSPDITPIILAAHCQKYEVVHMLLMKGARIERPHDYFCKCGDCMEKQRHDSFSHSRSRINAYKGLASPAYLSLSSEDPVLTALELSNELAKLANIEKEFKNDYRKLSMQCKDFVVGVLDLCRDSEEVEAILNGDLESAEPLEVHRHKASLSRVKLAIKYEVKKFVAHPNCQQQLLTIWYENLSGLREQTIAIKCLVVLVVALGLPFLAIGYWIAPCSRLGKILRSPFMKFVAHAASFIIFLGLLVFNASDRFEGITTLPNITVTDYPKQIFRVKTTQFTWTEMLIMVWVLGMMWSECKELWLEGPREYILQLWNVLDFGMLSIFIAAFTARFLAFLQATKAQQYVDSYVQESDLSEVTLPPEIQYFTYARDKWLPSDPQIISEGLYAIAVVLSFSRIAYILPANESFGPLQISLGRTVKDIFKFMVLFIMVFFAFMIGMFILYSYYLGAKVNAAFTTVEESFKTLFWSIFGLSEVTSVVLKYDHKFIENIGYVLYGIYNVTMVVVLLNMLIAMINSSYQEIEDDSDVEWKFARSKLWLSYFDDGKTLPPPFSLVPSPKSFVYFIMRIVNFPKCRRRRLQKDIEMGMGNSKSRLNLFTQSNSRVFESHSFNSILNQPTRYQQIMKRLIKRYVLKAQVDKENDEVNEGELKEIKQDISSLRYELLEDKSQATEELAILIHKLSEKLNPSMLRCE
Sequence of Short transient receptor potential channel 1 & 3/Stromal interaction molecule 1/Calcium release-activated calcium channel protein 1 (Q13586 whole entry): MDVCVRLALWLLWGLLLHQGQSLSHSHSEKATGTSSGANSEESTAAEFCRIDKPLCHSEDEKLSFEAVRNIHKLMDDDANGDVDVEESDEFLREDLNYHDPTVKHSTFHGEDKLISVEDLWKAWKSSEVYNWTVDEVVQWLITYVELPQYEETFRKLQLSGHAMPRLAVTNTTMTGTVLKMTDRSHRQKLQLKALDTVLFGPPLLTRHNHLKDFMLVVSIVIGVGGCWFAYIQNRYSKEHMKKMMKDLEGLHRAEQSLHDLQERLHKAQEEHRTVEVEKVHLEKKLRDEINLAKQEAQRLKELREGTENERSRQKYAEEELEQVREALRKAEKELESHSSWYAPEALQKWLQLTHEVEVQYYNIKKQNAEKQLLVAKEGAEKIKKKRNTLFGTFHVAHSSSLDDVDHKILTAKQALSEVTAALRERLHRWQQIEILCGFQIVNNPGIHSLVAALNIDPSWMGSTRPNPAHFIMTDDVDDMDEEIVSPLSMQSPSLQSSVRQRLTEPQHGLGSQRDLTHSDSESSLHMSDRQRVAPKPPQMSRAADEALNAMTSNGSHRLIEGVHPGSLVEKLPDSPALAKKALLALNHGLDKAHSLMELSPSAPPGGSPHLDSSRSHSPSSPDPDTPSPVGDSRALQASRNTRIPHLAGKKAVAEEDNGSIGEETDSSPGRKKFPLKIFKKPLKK
Sequence of Short transient receptor potential channel 1 & 3/Stromal interaction molecule 1/Calcium release-activated calcium channel protein 1 (P48995 whole entry): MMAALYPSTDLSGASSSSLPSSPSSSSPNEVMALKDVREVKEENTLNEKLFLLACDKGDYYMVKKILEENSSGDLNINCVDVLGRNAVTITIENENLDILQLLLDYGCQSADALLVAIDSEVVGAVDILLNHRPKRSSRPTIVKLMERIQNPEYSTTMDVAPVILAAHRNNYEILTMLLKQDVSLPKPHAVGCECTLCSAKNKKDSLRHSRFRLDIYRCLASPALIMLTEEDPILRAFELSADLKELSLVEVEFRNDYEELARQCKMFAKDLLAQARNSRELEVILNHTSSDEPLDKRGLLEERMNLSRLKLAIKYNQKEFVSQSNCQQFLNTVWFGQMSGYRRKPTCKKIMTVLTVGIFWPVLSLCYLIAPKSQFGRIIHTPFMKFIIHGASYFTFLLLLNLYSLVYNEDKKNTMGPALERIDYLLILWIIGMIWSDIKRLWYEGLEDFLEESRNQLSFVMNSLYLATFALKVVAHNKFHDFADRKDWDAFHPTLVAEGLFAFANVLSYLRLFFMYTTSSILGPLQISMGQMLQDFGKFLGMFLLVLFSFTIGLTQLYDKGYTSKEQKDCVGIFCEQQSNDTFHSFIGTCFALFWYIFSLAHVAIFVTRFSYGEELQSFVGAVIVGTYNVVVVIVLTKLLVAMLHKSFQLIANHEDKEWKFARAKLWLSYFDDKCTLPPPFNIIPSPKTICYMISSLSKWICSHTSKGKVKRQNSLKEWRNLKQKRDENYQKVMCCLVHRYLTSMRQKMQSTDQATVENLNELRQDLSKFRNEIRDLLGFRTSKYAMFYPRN
Sequence of Transient receptor potential cation channel subfamily V member 1 (Homo sapiens) (Q8NER1 whole entry): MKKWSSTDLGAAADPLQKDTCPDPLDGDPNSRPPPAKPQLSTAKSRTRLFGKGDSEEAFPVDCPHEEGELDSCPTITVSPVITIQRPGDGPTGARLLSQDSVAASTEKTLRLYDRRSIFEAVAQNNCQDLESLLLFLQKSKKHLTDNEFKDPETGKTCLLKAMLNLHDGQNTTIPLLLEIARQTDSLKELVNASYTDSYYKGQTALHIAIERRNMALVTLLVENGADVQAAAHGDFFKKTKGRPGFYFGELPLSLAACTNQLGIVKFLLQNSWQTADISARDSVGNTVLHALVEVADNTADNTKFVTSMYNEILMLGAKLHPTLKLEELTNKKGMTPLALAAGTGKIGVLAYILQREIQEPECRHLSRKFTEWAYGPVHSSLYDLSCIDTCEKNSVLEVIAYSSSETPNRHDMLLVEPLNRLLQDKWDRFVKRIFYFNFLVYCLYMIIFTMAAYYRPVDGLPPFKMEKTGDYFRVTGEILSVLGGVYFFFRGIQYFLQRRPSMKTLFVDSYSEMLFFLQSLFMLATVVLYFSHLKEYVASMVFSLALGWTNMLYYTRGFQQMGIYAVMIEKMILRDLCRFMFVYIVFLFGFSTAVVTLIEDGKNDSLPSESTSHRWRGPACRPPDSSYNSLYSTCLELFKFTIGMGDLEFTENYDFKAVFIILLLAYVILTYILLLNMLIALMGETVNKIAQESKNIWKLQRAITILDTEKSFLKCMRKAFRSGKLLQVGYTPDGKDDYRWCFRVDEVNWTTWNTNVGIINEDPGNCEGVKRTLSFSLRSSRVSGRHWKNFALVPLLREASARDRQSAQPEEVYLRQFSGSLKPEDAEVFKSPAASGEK
Sequence of Transient receptor potential cation channel subfamily M member 8 (Homo sapiens) (Q7Z2W7 whole entry, looked up): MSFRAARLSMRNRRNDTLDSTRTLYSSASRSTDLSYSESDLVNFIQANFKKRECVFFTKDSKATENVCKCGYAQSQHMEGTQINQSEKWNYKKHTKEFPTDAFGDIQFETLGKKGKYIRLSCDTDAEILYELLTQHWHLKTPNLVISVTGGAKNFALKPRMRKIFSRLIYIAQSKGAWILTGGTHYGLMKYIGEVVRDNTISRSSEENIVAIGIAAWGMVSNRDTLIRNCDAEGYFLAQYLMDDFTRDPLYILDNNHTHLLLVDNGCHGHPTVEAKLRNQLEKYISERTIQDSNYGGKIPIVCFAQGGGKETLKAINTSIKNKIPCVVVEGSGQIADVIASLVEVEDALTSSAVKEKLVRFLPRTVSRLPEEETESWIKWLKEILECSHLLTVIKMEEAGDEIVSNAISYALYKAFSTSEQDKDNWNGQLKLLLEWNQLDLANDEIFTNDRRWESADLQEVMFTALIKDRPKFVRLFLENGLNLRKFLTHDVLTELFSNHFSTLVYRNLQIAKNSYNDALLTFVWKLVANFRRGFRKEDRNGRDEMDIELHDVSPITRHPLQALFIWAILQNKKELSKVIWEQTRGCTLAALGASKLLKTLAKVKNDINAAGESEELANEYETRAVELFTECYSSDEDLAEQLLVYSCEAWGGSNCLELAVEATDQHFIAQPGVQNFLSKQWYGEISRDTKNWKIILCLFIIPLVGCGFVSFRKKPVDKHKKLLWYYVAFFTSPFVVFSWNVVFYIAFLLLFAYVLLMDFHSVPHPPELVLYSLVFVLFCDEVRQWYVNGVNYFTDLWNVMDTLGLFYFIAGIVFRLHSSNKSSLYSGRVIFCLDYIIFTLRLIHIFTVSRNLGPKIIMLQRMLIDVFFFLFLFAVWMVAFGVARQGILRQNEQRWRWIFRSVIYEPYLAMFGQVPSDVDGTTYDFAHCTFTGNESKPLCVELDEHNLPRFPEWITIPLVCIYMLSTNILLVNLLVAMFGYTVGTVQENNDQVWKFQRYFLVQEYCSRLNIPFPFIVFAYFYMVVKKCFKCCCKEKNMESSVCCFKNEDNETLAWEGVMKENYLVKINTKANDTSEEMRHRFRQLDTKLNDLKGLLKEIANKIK

CCCC(C)OC(=O)c1cnn(-c2ccc(-n3cc(-c4cccc(C(=O)O)c4)nn3)cc2)c1C(F)(F)F (stereo unspecified)
Activity [1]: Active | viability at 10 µM [2]: 93.6% | inhibition [3]: inactive | Activity [4]: Non-Toxic | Activity [5]: Non-Toxic | Drug metabolism [6]: Metabolite_Detected | Activity [7]: Active | concentration [8]: 1200 nM | inhibition [9]: inactive | inhibition [10]: inactive | inhibition [11]: inactive | Vd [12]: 32 L/kg | Drug metabolism [13]: Metabolite_Notdetected | Cmax [14]: 640 ng/mL | IC50 [15]: 4.4 µM | Activity [16]: Active | Activity [17]: Non-Toxic | Activity [18]: 17.5% | Activity [19]: Non-Toxic | Activity [20]: Non-Toxic | half-life [21]: 78 min | remaining at 1 h, 50 µM [22]: 73.7% | Activity [23]: Non-Toxic | Activity [24]: Non-Toxic | Activity [25]: Non-Toxic | Drug metabolism [26]: Metabolite_Detected | remaining at 0.5 h, 50 µM [27]: 97.8% | Drug metabolism [28]: Metabolite_Detected | Activity [29]: Non-Toxic | Activity [30]: Non-Toxic | CL/F [31]: 283 mL/min/kg
